Laboratory results as given in publication PMC3947152 (European journal of nuclear medicine and molecular imaging, 2013).
Like-named read-outs stand apart in the source and are kept apart here.

Key:
[1] = target: hNET (Homo sapiens, UniProt P23975); experiment: Competitive inhibition of ^123I-MIBG binding/uptake in C6-hNET cells; assay type: cell-based
Outline: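 C6 cells stably transduced with hNET; triplicate samples of ~0.5×10^6 cells with ~3.7 kBq 123I-MIBG and 0.005–50 nmol unlabeled benzylguanidine competitor in 0.5 mL medium, 37 °C, 2 h. Cells collected by rapid filtration on glass microfiber filters, washed 3× with ice-cold Tris-buffered saline pH 7.4, gamma counted. Cell-bound activity plotted against competitor concentration; IC50 by least-squares fit.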

[2] = test system: C6-hNET xenografts; experiment: PET imaging with ROI analysis of mice bearing C6-hNET and C6-WT xenografts; assay type: in vivo; conditions: for PET image-based tumor-to-intestine signal ratio: C6-hNET xenograft
Outline: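 Male athymic NCr-nu/nu mice (7–9 weeks) implanted subcutaneously with 5×10^6 C6-hNET cells (right shoulder) and 5×10^6 C6-WT cells (left shoulder) in medium/matrigel 1:1. Scanned at day 20 with tumors 150–350 mm³. Tail-vein injection of 3.7–11.1 MBq 18F tracer in saline. R4 microPET under 2% isoflurane, 10-min acquisitions at 1 h and 4 h p.i., 350–750 keV window. ROI maximum pixel values (%ID/mL) used; 5–7 animals per group.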

[3] = test system: C6-hNET and C6-WT xenografts; experiment: Biodistribution in animals bearing dual C6-hNET and C6-WT xenografts; assay type: in vivo, mice; conditions: for % Injected Dose/g tissue, C6-WT: C6-WT xenograft; for % Injected Dose/g tissue, C6-hNET: C6-hNET xenograft
[4] = test system: C6-hNET cells; experiment: In vitro uptake in hNET-transduced and wild-type C6 cells; assay type: cell-based, rat; conditions: 2 h incubation at 37 °C
Outline: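 Both C6-hNET and wild-type C6 cells grown in DMEM HG. 1.0×10^6 cells in 1.0 mL medium, in triplicate, shaken with radiotracer (~11.1 kBq 18F-labeled or ~3.7 kBq radioiodinated) at 37 °C for 2 h. Cells filtered on glass microfiber filters, washed 3× with ice-cold TBS pH 7.4, gamma counted as % added activity per 10^6 cells. Nonspecific uptake measured with 200 µM MIBG (final). 2–5 independent experiments.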

[5] = test system: mouse serum protein; experiment: Plasma protein binding by ultrafiltration, mouse; assay type: in vitro ADME; conditions: 37 °C, 0.5 h
Outline: (§1)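 Radiotracer in 10 µL (~7.4 kBq 18F; ~3.7 kBq 123I) added to 190 µL human or mouse plasma, in triplicate, gently shaken 37 °C, 0.5 h. Ultrafiltration by centrifugation 10 min at 9,000 rpm. 20 µL of pre-filtration plasma (total) and 20 µL of ultrafiltrate (unbound) gamma counted; unbound fraction taken from ultrafiltrate relative to total.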

[6] = Lipophilicity: distribution coefficient between 1-octanol and PBS pH 7.4; assay type: physicochemical; conditions: 1-octanol/PBS
Outline: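 Octanol and PBS (pH 7.4) pre-equilibrated together for 24 h. Radiotracer (~11.1 kBq 18F; ~3.7 kBq 123I) added to the octanol/PBS pair, in triplicate, shaken 2 h at room temperature, then centrifuged 5 min at 2,000 rpm. Aliquots of each phase gamma counted; logD = log10(octanol counts/PBS counts).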

[7] = test system: human serum protein; experiment: Plasma protein binding by ultrafiltration, human; assay type: in vitro ADME; conditions: 37 °C, 0.5 h
Outline: as §1

[8] = C6-hNET cells, ^123I-MIBG as radioligand, 37 °C, 2 h

hNET, sequence (P23975 whole entry): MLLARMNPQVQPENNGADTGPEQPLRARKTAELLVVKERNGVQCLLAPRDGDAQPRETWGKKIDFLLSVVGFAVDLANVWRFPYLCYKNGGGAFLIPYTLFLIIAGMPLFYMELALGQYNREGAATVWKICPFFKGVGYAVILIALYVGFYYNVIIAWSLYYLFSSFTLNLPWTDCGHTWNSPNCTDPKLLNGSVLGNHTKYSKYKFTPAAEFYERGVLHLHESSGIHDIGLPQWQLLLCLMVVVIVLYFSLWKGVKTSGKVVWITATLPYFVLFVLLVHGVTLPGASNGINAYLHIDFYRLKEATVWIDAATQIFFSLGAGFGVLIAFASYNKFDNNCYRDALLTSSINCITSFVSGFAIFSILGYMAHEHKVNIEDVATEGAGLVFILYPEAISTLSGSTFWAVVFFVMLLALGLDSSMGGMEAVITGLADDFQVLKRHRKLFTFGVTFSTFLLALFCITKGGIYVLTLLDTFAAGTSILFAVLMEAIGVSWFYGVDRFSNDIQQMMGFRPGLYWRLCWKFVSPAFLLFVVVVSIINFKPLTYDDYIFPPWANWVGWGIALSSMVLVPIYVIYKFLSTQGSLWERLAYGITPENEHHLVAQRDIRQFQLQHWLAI

| SMILES | IC50 [1, 8] [µM] | % Injected Dose/g tissue, Adrenals ([3]; 4 h p.i.) [%ID/g] | % Injected Dose/g tissue, Blood ([3]; 4 h p.i.) [%ID/g] | % Injected Dose/g tissue, Bone ([3]; 4 h p.i.) [%ID/g] | % Injected Dose/g tissue, C6-WT ([3]; 4 h p.i.) [%ID/g] | % Injected Dose/g tissue, Heart ([3]; 4 h p.i.) [%ID/g] | % Injected Dose/g tissue, Intestinal contents (L) ([3]; 4 h p.i.) [%ID/g] | % Injected Dose/g tissue, Intestinal contents (S) ([3]; 4 h p.i.) [%ID/g] | % Injected Dose/g tissue, Intestinal wall (L) ([3]; 4 h p.i.) [%ID/g] | % Injected Dose/g tissue, Intestinal wall (S) ([3]; 4 h p.i.) [%ID/g] | % Injected Dose/g tissue, Kidneys ([3]; 4 h p.i.) [%ID/g] | % Injected Dose/g tissue, Liver ([3]; 4 h p.i.) [%ID/g] | % Injected Dose/g tissue, Lungs ([3]; 4 h p.i.) [%ID/g] | % Injected Dose/g tissue, Muscle ([3]; 4 h p.i.) [%ID/g] | % Injected Dose/g tissue, Pancreas ([3]; 4 h p.i.) [%ID/g] | % Injected Dose/g tissue, Salivary glands ([3]; 4 h p.i.) [%ID/g] | % Injected Dose/g tissue, Spleen ([3]; 4 h p.i.) [%ID/g] | % Injected Dose/g tissue, Stomach ([3]; 4 h p.i.) [%ID/g] | further results |
| --- | --- | --- | --- | --- | --- | --- | --- | --- | --- | --- | --- | --- | --- | --- | --- | --- | --- | --- | --- |
| N=C(N)NCc1cccc(F)c1 [MFBG] | 4.86 ± 0.59 | – | – | – | – | – | – | – | – | – | – | – | – | – | – | – | – | – | – |
| N=C(N)NCc1cccc(I)c1 [MIBG, meta-iodobenzylguanidine] | 1.72 ± 0.58 | – | – | – | – | – | – | – | – | – | – | – | – | – | – | – | – | – | – |
| NC(N)=NCc1ccc(F)cc1 [PFBG] | 9.8 ± 2.5 | – | – | – | – | – | – | – | – | – | – | – | – | – | – | – | – | – | – |
| N=C(N)NCc1ccc(I)cc1 [PIBG, para-iodobenzylguanidine] | 7.2 ± 0.5 | – | – | – | – | – | – | – | – | – | – | – | – | – | – | – | – | – | – |
| N=C(N)NCc1cccc(F)c1 [[^18F]MFBG] [meta-[^18F]fluorobenzylguanidine] | 4.9 ± 0.6 | – | – | – | – | – | – | – | – | – | – | – | – | – | – | – | – | – | – |
| N=C(N)NCc1cccc([18F])c1 [[^18F]MFBG] [meta-[^18F]fluorobenzylguanidine] | – | 5.56±2.34 | 0.25±0.05 | 0.89±0.16 | 0.57±0.08 | 2.21±0.66 | 1.26±0.23 | 1.36±0.11 | 1.72±0.52 | 2.16±0.26 | 0.99±0.29 | 2.05±0.30 | 1.30±0.20 | 0.62±0.09 | 0.78±0.06 | 6.09±1.02 | 1.50±0.19 | 0.46±0.12 | fold higher accumulation in C6-hNET tumors than [^18F]PFBG ([2]; 1 h p.i., in vivo): 1.6 fold; PET image-based tumor-to-intestine signal ratio ([2]; 1 h post injection): 1.3±0.2; PET image-based tumor-to-intestine signal ratio ([2]; 4 h post injection): 2.4±0.3; fold lower affinity to hNET compared to ^123I/[^124I]MIBG ([1]; from IC50 values in C6-hNET cells): 2.8 fold; % Injected Dose/g tissue, C6-hNET ([3]; 4 h p.i.): 4.25±0.95 %ID/g; C6-hNET/tissue ratio, Blood ([3]; C6-hNET/Blood, 4 h p.i.): 17.1±4.4; C6-hNET/tissue ratio, Intestine wall (L) ([3]; C6-hNET/Intestine wall (L), 4 h p.i.): 1.8±0.7; C6-hNET/tissue ratio, Intestine wall (S) ([3]; C6-hNET/Intestine wall (S), 4 h p.i.): 1.9±0.4; C6-hNET/tissue ratio, Liver ([3]; C6-hNET/Liver, 4 h p.i.): 2.1±0.4; C6-hNET/tissue ratio, Muscle ([3]; C6-hNET/Muscle, 4 h p.i.): 6.8±0.9; C6-hNET/tissue ratio, Salivary gland ([3]; C6-hNET/Salivary gland, 4 h p.i.): 0.7±0.1 |
| N=C(N)NCc1ccc(F)cc1 [[^18F]PFBG, para-[^18F]fluorobenzylguanidine] | 9.8 ± 2.5 | – | – | – | – | – | – | – | – | – | – | – | – | – | – | – | – | – | – |
| N=C(N)NCc1ccc([18F])cc1 [[^18F]PFBG, para-[^18F]fluorobenzylguanidine] | – | – | – | – | – | – | – | – | – | – | – | – | – | – | – | – | – | – | fold lower uptake in C6-hNET cells than that of ^123I/[^124I]MIBG [4]: 4 fold; PET image-based tumor-to-intestine signal ratio ([2]; 1 h post injection): 0.4±0.1; PET image-based tumor-to-intestine signal ratio ([2]; 4 h post injection): 1.5±0.3 |
| N=C(N)NCc1cccc([131I])c1 [[^124I]MIBG, meta-iodobenzylguanidine] | – | 13.9±1.7 | 0.76±0.15 | 2.56±0.27 | 1.27±0.10 | 19.6±2.5 | 3.62±0.89 | 6.92±1.79 | 7.88±0.74 | 10.3±0.6 | 2.09±0.10 | 5.42±0.44 | 9.50±2.26 | 3.21±0.28 | 3.48±0.31 | 29.1±1.8 | 4.43±0.35 | 2.85±0.54 | % Injected Dose/g tissue, Adrenals ([3]; 24 h p.i.): 7.46±1.78 %ID/g; % Injected Dose/g tissue, Blood ([3]; 24 h p.i.): 0.21±0.02 %ID/g; % Injected Dose/g tissue, Bone ([3]; 24 h p.i.): 0.45±0.09 %ID/g; % Injected Dose/g tissue, C6-WT ([3]; 24 h p.i.): 0.22±0.02 %ID/g; % Injected Dose/g tissue, C6-hNET ([3]; 24 h p.i.): 3.58±0.55 %ID/g; % Injected Dose/g tissue, Heart ([3]; 24 h p.i.): 2.93±0.17 %ID/g; % Injected Dose/g tissue, Intestinal contents (L) ([3]; 24 h p.i.): 2.00±0.06 %ID/g; % Injected Dose/g tissue, Intestinal contents (S) ([3]; 24 h p.i.): 1.76±0.40 %ID/g; % Injected Dose/g tissue, Intestinal wall (L) ([3]; 24 h p.i.): 3.18±0.45 %ID/g; % Injected Dose/g tissue, Intestinal wall (S) ([3]; 24 h p.i.): 2.66±0.18 %ID/g; % Injected Dose/g tissue, Kidneys ([3]; 24 h p.i.): 0.64±0.04 %ID/g; % Injected Dose/g tissue, Liver ([3]; 24 h p.i.): 1.00±0.05 %ID/g; % Injected Dose/g tissue, Lungs ([3]; 24 h p.i.): 1.55±0.37 %ID/g; % Injected Dose/g tissue, Muscle ([3]; 24 h p.i.): 0.69±0.07 %ID/g; % Injected Dose/g tissue, Pancreas ([3]; 24 h p.i.): 0.75±0.10 %ID/g; % Injected Dose/g tissue, Salivary glands ([3]; 24 h p.i.): 7.95±0.81 %ID/g; % Injected Dose/g tissue, Spleen ([3]; 24 h p.i.): 1.36±0.27 %ID/g; % Injected Dose/g tissue, Stomach ([3]; 24 h p.i.): 1.08±0.08 %ID/g |
| N=C(N)NCc1cccc(I)c1 [^123I-MIBG, meta-iodobenzylguanidine] | – | 7.34±2.63 | 0.66±0.10 | 0.71±0.10 | 0.49±0.04 | 2.10±0.14 | 2.25±0.29 | 5.24±0.46 | 2.96±0.74 | 3.67±1.05 | 0.84±0.11 | 2.27±0.18 | 2.84±0.38 | 0.95±0.13 | 1.15±0.13 | 8.41±0.83 | 2.51±0.29 | 0.77±0.34 | % unbound to mouse serum protein [5]: 29.2±2.0 (n = 2) %; logD at 2 h [6]: 0.42 ± 0.01; % unbound to human serum protein [7]: 12.4±0.5 (n = 2) %; IC50 [1]: 1.7 ± 0.6 µM; % Injected Dose/g tissue, C6-hNET ([3]; 4 h p.i.): 4.02±0.35 %ID/g |
